# Molecular target: Xanthine dehydrogenase/oxidase (Bos taurus, UniProt P80457)
# Test: Electron acceptor activity on bovine milk xanthine oxidase using xanthine as reducing substrate
# Conditions: cattle
# Summary of the method: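 Run anaerobically at 25 °C in a sealed cuvette with 25 mM Tris-HCl, 1 mM EDTA, pH 7.5. All solutions were argon-gassed for at least 10 min, and the reaction was started by injecting milk xanthine oxidase. Readings from anaerobic controls lacking the acceptor were subtracted. Uric acid formation was read as the increase in absorbance at 295 nm (ε 12.4 mmol⁻¹ cm⁻¹), expressed per min per unit enzyme, as the mean of three determinations.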
# Chain of Xanthine dehydrogenase/oxidase (P80457 whole entry): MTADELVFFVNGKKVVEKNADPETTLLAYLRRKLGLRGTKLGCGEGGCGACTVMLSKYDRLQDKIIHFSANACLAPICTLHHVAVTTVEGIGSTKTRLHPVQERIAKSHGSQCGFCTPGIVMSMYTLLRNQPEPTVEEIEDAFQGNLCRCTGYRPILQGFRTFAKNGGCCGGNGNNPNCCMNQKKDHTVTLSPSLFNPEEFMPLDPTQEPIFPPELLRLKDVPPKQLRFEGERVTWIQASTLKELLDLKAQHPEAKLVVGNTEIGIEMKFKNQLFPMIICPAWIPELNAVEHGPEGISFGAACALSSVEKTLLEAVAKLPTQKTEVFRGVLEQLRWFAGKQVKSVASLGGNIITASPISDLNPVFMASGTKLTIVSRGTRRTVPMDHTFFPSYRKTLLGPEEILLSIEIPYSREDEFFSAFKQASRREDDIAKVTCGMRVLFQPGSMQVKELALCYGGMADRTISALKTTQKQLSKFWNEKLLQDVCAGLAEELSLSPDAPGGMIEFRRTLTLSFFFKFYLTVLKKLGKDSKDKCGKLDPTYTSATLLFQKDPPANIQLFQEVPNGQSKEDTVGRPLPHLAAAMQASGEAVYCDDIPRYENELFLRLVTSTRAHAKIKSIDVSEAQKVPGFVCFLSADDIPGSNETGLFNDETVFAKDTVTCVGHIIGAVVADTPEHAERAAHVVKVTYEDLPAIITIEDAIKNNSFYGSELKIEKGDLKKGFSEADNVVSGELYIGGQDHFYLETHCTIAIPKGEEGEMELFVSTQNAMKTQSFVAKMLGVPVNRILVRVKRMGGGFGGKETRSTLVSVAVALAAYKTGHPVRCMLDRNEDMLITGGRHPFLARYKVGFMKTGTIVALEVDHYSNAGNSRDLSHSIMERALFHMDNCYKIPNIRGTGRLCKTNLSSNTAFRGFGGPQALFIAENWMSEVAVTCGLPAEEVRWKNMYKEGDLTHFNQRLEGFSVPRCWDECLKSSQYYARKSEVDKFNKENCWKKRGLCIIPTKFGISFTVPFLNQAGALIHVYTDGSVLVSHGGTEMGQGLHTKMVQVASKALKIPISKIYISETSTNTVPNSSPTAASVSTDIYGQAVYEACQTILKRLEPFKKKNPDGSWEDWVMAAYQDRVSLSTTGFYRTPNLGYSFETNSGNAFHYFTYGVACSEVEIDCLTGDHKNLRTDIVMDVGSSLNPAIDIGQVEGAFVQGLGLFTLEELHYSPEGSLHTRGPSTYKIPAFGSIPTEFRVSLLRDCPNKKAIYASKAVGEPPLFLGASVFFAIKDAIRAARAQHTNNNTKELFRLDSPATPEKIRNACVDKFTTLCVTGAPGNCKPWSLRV
row,Acceptor activity,Compound
1,49.6,N=C(NO)N/N=C/c1ccccc1F
2,13.2,COc1cccc(OC)c1/C=N/NC(=N)NO
3,62.1,CCN(CC)c1ccc(/C=N/NC(=N)NO)cc1
4,82.1,N=C(NO)N/N=C/c1ccc(Br)cc1
5,57.9,N=C(NO)N/N=C/c1ccc(Cl)cc1
6,45.4,N=C(NO)N/N=C/c1cccc(Cl)c1
7,41,CN(C)c1ccc(/C=N/NC(=N)NO)cc1
8,44.7,N=C(NO)N/N=C/c1cccc2c1OCO2
9,155.6,COc1ccc(/C=N/NC(=N)NO)c(Cl)c1OC
10,42.3,COc1ccc(OC)c(/C=N/N=C(\N)NO)c1
11,72.9,N=C(NO)N/N=C/c1ccccc1Br
12,16.3,COc1cc(OC)c(/C=N/NC(=N)NO)cc1Br
13,30.7,COc1cc(/C=N/NC(=N)NO)cc(OC)c1
14,119.5,COc1cc(/C=N/NC(=N)NO)c(Br)c(OC)c1OC
15,64.2,N=C(NO)N/N=C/c1ccc(O)cc1
16,10.8,COc1cc(OC)c(/C=N/N=C(\N)NO)c(OC)c1
17,81.5,COc1ccc(/C=N/N=C(\N)NO)c(OC)c1OC
18,72.4,COc1cc(Br)cc(/C=N/NC(=N)NO)c1O
19,40.5,N/C(=N\O)N/N=C/c1ccc(O)c(O)c1O
20,50.9,COc1ccc(/C=N/NC(=N)NO)cc1
21,54.6,COc1cc(/C=N/N=C(\N)NO)cc(OC)c1OC
22,68.9,COc1ccc(/C=N/NC(=N)NO)cc1O
23,33.8,N/C(=N\O)N/N=C/c1ccccc1O
24,45.5,COc1cccc(/C=N/NC(=N)NO)c1O

row,Acceptor activity,Compound
1,101.7,COc1cc(O)c(/C=N/N=C(\N)NO)c(OC)c1
2,43.7,N=C(NO)N/N=C/c1cccc(O)c1O
3,29.7,COc1cc(OC)c(OC)cc1/C=N/N=C(\N)NO
4,72.9,N=C(NO)N/N=C/c1ccc(O)cc1O
5,35.6,COc1ccc(/C=N/NC(=N)NO)cc1Br
6,56.2,N/C(=N\O)N/N=C/c1cccc(F)c1
7,43.2,N=C(NO)N/N=C/c1ccc(F)cc1
8,90.2,N=C(NO)N/N=C/c1ccccc1Cl
9,59.7,COc1ccccc1/C=N/N=C(\N)NO
10,55,COc1cccc(/C=N/NC(=N)NO)c1
11,0.8,COc1cc([N+](=O)[O-])cc(/C=N/NC(=N)NO)c1OC
12,47.3,COc1ccc(OC)c([N+](=O)[O-])c1/C=N/NC(=N)NO
13,44,N=C(NO)N/N=C/c1c(Cl)cccc1[N+](=O)[O-]
14,56.4,N=C(NO)N/N=C/c1ccccc1[N+](=O)[O-]
15,24.4,N/C(=N\O)N/N=C/c1cccc([N+](=O)[O-])c1
16,25.8,N=C(NO)N/N=C/c1cc([N+](=O)[O-])ccc1O
17,31.5,N=C(NO)N/N=C/c1cc(O)ccc1[N+](=O)[O-]
18,48.8,COc1cc([N+](=O)[O-])c(/C=N/NC(=N)NO)c(Cl)c1OC
19,68.3,N=C(NO)N/N=C/c1c(Cl)ccc(Cl)c1[N+](=O)[O-]
20,94.2,N=C(NO)N/N=C/c1ccc([N+](=O)[O-])cc1
21,42.1,N/C(=N\O)N/N=C/c1ccc(Cl)c([N+](=O)[O-])c1
22,35,N=C(NO)N/N=C/c1ccc(Br)c([N+](=O)[O-])c1
23,22,COc1ccc([N+](=O)[O-])c(/C=N/NC(=N)NO)c1OC
24,52.9,COc1cc([N+](=O)[O-])c([N+](=O)[O-])c(/C=N/NC(=N)NO)c1OC

row,Compound,Acceptor activity
1,N=C(NO)N/N=C/c1ccc([N+](=O)[O-])cc1[N+](=O)[O-],295.7
2,N=C(NO)N/N=C/c1c([N+](=O)[O-])cccc1[N+](=O)[O-],154.5
3,N=C(NO)N/N=C/c1c(Cl)ccc([N+](=O)[O-])c1[N+](=O)[O-],216.3

# Reference: ChEMBL document CHEMBL1148322, “Synthesis and quantitative structure-activity relationship of hydrazones of N-amino-N'-hydroxyguanidine as electron acceptors for xanthine oxidase” (J Med Chem, 2004)
